Measurements from ChEMBL document CHEMBL1148136, “Induction of quinone reductase by withanolides” (J Nat Prod, 2002).

Assays:
[1] = Growth inhibition of mouse Hepa-1c1c7 cells by crystal violet staining; format: cell-based; conditions: for IC50: Mus musculus, Hepa-1c1c7; for Activity: mouse, hepa-1c1c7
Summary of the method: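 Hepa 1c1c7 cells seeded at 4000 cells/mL and grown 24 h at 37 °C, then medium changed. Compounds added in 10% DMSO, serially diluted over 0.15-20 µg/mL, and exposed 48 h. Viability read by crystal violet staining at 595 nm. IC50 taken as the half-maximal inhibitory concentration of cell viability.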

[2] = Chemoprevention index, ratio of IC50 for mouse Hepa-1c1c7 cells to drug level required to double specific quinone reductase activity in mouse Hepa-1c1c7 cells; format: functional
Summary of the method: (§1)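 Hepa 1c1c7 cells seeded at 4000 cells/mL, grown 24 h at 37 °C under CO2, then medium changed. Compounds added in 10% DMSO, serially diluted over 0.15-20 µg/mL, and incubated a further 48 h. QR measured as NADPH-dependent, menadiol-mediated MTT reduction to formazan. Protein by crystal violet at 595 nm in duplicate plates. Specific activity expressed relative to solvent control. CD = concentration giving 2-fold activity, CQ = 4-fold. CI = IC50/CD or IC50/CQ.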

[3] = Chemoprevention index, ratio of IC50 for mouse Hepa-1c1c7 cells to drug level required to induce 4-fold increase in quinone reductase activity in mouse Hepa-1c1c7 cells; format: functional; summary of the method: as §1

With CC1=C(C)C(=O)O[C@@H]([C@@H]2CO[C@@]3(O)C[C@H]4[C@@H](C[C@@H](O)[C@@]5(O)CC=CC(=O)[C@]45C)[C@@H]4CC[C@]2(O)[C@]43C)C1 [JABOROSALACTONE S] the IC50 [1] was greater than 39.8 µM.
In the case of CC1=C(C)C(=O)O[C@@H]([C@@H](C)[C@@]2(O)CC[C@H]3[C@@H]4[C@@H]5O[C@@H]5[C@@]5(O)CC=CC(=O)[C@]5(C)[C@H]4CC[C@@]32C)C1 [WITHANONE], the Activity [1] is reported as “Not Active”.
Work on CC1=C(C)[C@]2(OC1=O)[C@H](O)[C@@H](C)[C@]1(O)CC[C@H]3[C@@H]4C[C@@H](O)[C@@]5(Cl)CC=CC(=O)[C@]5(C)[C@H]4C[C@@]2(O)[C@@]31C [JABOROSALACTONE 10] yielded an IC50 [1] greater than 38 µM and a Ratio [2] greater than 5.2.
In the case of C[C@@H](c1ccc2c(c1)CC[C@H]1[C@H]2[C@@H]2O[C@@H]2[C@@]2(O)CC=CC(=O)[C@]12C)C1C[C@]2(C)O[C@]2(C)[C@H](O)O1 (stereo not given in full) [NICANDRENONE], the IC50 [1] is reported as 42.9 µM, the Ratio [2] is reported as 4.1 and the Ratio [3] is reported as 1.1.
For CC(=O)O[C@H]1C=CC(=O)[C@]2(C)[C@H]3CC[C@]45C(=O)O[C@@](C)([C@H]6CC(C)=C(C)C(=O)O6)[C@H]4CC[C@H]5[C@@H]3C[C@H]3O[C@]132, the IC50 [1] was 0.57 µM, the Ratio [2] was greater than 2 and the Ratio [3] was greater than 2.
For CO[C@H]1O[C@@](C)([C@H]2CC(C)=C(C)C(=O)O2)[C@H]2CC[C@H]3[C@@H]4CC=C5[C@@H](O)C=CC(=O)[C@]5(C)[C@H]4CC[C@]123 [WITHAPHYSALIN I], the IC50 [1] was 5.27 µM and the Ratio [2] was 5.1.
With CC(=O)O[C@H]1C=CC(=O)[C@@]2(C)C1=C[C@H](OC(C)=O)[C@@H]1[C@@H]2CC[C@]2(C)[C@@H]([C@@](C)(O)[C@H]3CC(C)=C(C)C(=O)O3)CC[C@@H]12 the IC50 [1] was 0.81 µM and the Ratio [2] was greater than 3.
In the case of CO[C@H]1O[C@@](C)([C@H]2CC(C)=C(C)C(=O)O2)[C@H]2CC[C@H]3[C@@H]4CC=C5C(=O)C=CC(=O)[C@]5(C)[C@H]4CC[C@]123 [WITHAPHYSALIN L], the IC50 [1] is reported as 0.65 µM.
Work on CC1=C(C)C(=O)O[C@@H]([C@@H](C)[C@H]2CC[C@H]3[C@@H]4[C@@H]5O[C@@H]5[C@@]5(O)CC=CC(=O)[C@]5(C)[C@H]4C[C@H](O)[C@]23C)C1 [WITHAFEROXOLIDE] yielded an IC50 [1] greater than 42.5 µM and a Ratio [2] greater than 2.9.
Compound CO[C@]12CC=CC(=O)[C@]1(C)[C@H]1C[C@@]3(O)[C@@]4(C)[C@@H](CC[C@@]4(O)[C@H](C)[C@@H](O)[C@]34OC(=O)C(C)=C4C)[C@@H]1C[C@H]2O [JABOROSALACTONE 12] has an IC50 [1] greater than 39 µM and a Ratio [2] greater than 4.2.
Work on CC1=C(C)C(=O)O[C@@H](/C(C)=C2\[C@@H](O)C[C@H]3[C@@H]4[C@@H]5O[C@@H]5[C@@]5(O)CC=CC(=O)[C@]5(C)[C@H]4CC[C@]23C)C1 [EXODECONOLIDE A] yielded an IC50 [1] greater than 42.7 µM and a Ratio [2] greater than 2.7.
Compound CC(=O)O[C@@H]1O[C@@](C)([C@H]2CC(C)=C(C)C(=O)O2)[C@H]2CC[C@H]3[C@@H]4CC=C5[C@@H](OC(C)=O)C=CC(=O)[C@]5(C)[C@H]4CC[C@]123 has an IC50 [1] of 5.1 µM.
CO[C@@H]1O[C@@](C)([C@H]2CC(C)=C(C)C(=O)O2)[C@H]2CC[C@H]3[C@@H]4CC=C5[C@@H](O)C=CC(=O)[C@]5(C)[C@H]4CC[C@]123 [WITHAPHYSALIN H] showed an IC50 [1] of 5.21 µM and a Ratio [2] of 10.
Work on C[S+]([O-])CCCCN=C=S (stereo not given) [SULFORAPHANE] yielded a Ratio [2] of 23.9 and a Ratio [3] of 1.1.
Compound CC1=C(CO)C(=O)O[C@@H]([C@@H](C)[C@H]2CC[C@H]3[C@@H]4C[C@@H](O)[C@@]5(O)CC=CC(=O)[C@]5(C)[C@H]4CC[C@]23C)C1 [JABOROSALACTONE D] has an IC50 [1] greater than 42.3 µM and a Ratio [2] greater than 1.7.
With CC1=C(C)C(=O)O[C@@H]([C@]2(C)OC(=O)[C@]34CC[C@H]5[C@@H](CC=C6[C@@H](O)C=CC(=O)[C@@]65C)[C@@H]3CC[C@H]24)C1 [WITHAPHYSALIN J] the IC50 [1] was 11 µM and the Ratio [2] was 28.1.
In the case of CC(=O)C1=CC[C@H]2[C@@H]3[C@@H]4O[C@@H]4[C@@]4(O)CC=CC(=O)[C@]4(C)[C@H]3CC[C@]12C, the IC50 [1] is reported as greater than 58.4 µM and the Ratio [2] is reported as greater than 1.7.
For CC1=C(C)C(=O)O[C@@H]([C@]2(C)OC(O)[C@]34CC[C@H]5[C@@H](C[C@H]6O[C@]67[C@@H](O)C=CC(=O)[C@]57C)[C@@H]3CC[C@H]24)C1 (stereo not given in full) [WITHAPHYSALIN F], the IC50 [1] was 4.15 µM.
Compound C[C@@H](c1ccc2c(c1)CC[C@H]1[C@H]2C[C@@H]2O[C@@]23CC=CC(=O)[C@]13C)[C@@H]1C[C@@H]2O[C@@H]2[C@H](O)O1 [SALPICHROLIDE A] has an IC50 [1] greater than 42.9 µM and a Ratio [2] greater than 4.
CO[C@@H]1O[C@@](C)([C@H]2CC(C)=C(C)C(=O)O2)[C@H]2CC[C@H]3[C@@H]4CC=C5C(=O)C=CC(=O)[C@]5(C)[C@H]4CC[C@]123 [WITHAPHYSALIN K] showed an IC50 [1] of 7.29 µM.
In the case of CC1=C(C)C(=O)O[C@@H](/C(C)=C2\[C@H](O)C[C@H]3[C@@H]4[C@@H]5O[C@@H]5[C@@]5(O)CC=CC(=O)[C@]5(C)[C@H]4CC[C@]23C)C1 [EXODECONOLIDE B], the IC50 [1] is reported as greater than 42.7 µM and the Ratio [2] is reported as greater than 2.6.
With CC1=C(C)C(=O)O[C@@H]([C@](C)(O)[C@H]2CC[C@H]3[C@@H]4[C@@H]5O[C@@H]5[C@@]5(O)CC=CC(=O)[C@]5(C)[C@H]4CC[C@]23C)C1 [WITHANOLIDE A] the IC50 [1] was greater than 42.5 µM.
For CC1=C(C)C(=O)O[C@@H]([C@@H](C)[C@@]2(O)CC[C@H]3[C@@H]4C[C@H]5O[C@]56CCCC(=O)[C@]6(CO)[C@H]4CC[C@@]32C)C1 [JABOROSALACTONE O], the IC50 [1] was greater than 42.3 µM and the Ratio [2] was greater than 27.8.
With CC(=O)O[C@@H]1[C@H]2[C@@H]3CC[C@H]([C@@](C)(O)[C@H]4CC(C)=C(C)C(=O)O4)[C@@]3(C)CC[C@@H]2[C@@]2(C)C(=O)C=C[C@H](OC(C)=O)[C@]23O[C@H]13 the IC50 [1] was 0.33 µM and the Ratio [2] was 1.3.
Compound C[C@@H](c1cc(O)c2c(c1)CC[C@H]1[C@H]2C[C@@H]2O[C@@]23CC=CC(=O)[C@]13C)[C@@H]1C[C@@H]2O[C@@H]2[C@H](O)O1 [SALPICHROLIDE G] has an IC50 [1] greater than 42.9 µM and a Ratio [2] greater than 3.7.
In the case of CC1=C(C)C(=O)O[C@@H]([C@@H](C)[C@@]2(O)CC[C@H]3[C@@H]4C[C@H]5O[C@]56CC=CC(=O)[C@]6(CO)[C@H]4CC[C@@]32C)C1 [JABOROSALACTONE L], the Activity [1] is reported as “Not Active”.
CC1=C(C)C(=O)O[C@@H]([C@](C)(O)[C@H]2CC[C@H]3[C@@H]4[C@@H](O)[C@H]5O[C@]56[C@@H](O)C=CC(=O)[C@]6(C)[C@H]4CC[C@]23C)C1 showed an IC50 [1] of 1.27 µM and a Ratio [2] of 2.5.
In the case of CC1=C(C)C(=O)O[C@@H]([C@]2(C)OC(O)[C@]34CC[C@H]5[C@@H](CC=C6[C@@H](O)C=CC(=O)[C@@]65C)[C@@H]3CC[C@H]24)C1 (stereo not given in full) [WITHAPHYSALIN G], the IC50 [1] is reported as 9.83 µM and the Ratio [2] is reported as 19.3.
